From ChEMBL document CHEMBL4028907, “Semisynthesis and Biological Evaluation of Xanthone Amphiphilics as Selective, Highly Potent Antifungal Agents to Combat Fungal Resistance” (J Med Chem, 2017)
In brackets after ≈: the same amount, converted by molar mass. Activity calls are given as the source filed them. The rule behind the calls is not given here.

Experiments:
Candida albicans [1] = assay: Antifungal activity against Candida albicans ATCC 10231 after 24 hrs by two fold serial dilution method; assay type: functional; settings: ATCC 10231, 24 h
Summary of the method: (§1)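 Candida grown on Sabouraud dextrose agar at 35 °C for 24 h, adjusted to ~5×10^3 CFU/mL. Two-fold dilutions from 100 to 0.78 μg/mL in Sabouraud dextrose broth, incubated at 35 °C for 24 h. MIC is the lowest concentration inhibiting growth by eye and by OD600. CLSI-based with minor modifications.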

Candida albicans [2] = assay: Antifungal activity against drug resistant Candida albicans DF2672R after 24 hrs by two fold serial dilution method; assay type: functional; summary of the method: as §1
[3] = Selectivity index, ratio of HC50 for New Zealand white rabbit RBC to MIC for Candida albicans ATCC 10231
Staphylococcus aureus [4] = assay: Antibacterial activity against Staphylococcus aureus DM4001R by two fold serial dilution method; assay type: functional
Summary of the method: (§2)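 Broth microdilution (CLSI, minor modifications) in Sabouraud dextrose, Mueller−Hinton or RPMI 1640 broth; two-fold serial dilutions of compound from stock to final 100 to 0.78 μg/mL. MIC taken as lowest concentration giving no visible growth.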

Bacillus cereus = assay: Antibacterial activity against Bacillus cereus ATCC11778 by two fold serial dilution method; assay type: functional; summary of the method: as §2
Klebsiella pneumoniae = assay: Antibacterial activity against Klebsiella pneumoniae DM4299 by two fold serial dilution method; assay type: functional; summary of the method: as §2
Pseudomonas aeruginosa = assay: Antibacterial activity against Pseudomonas aeruginosa DM23155 by two fold serial dilution method; assay type: functional; summary of the method: as §2
Candida albicans [5] = assay: Antifungal activity against Candida albicans DF1976R after 24 hrs by two fold serial dilution method; assay type: functional; summary of the method: as §1
Candida albicans [6] = assay: Antifungal activity against Candida albicans ATCC90028 after 24 hrs by two fold serial dilution method; assay type: functional; settings: ATCC90028, 24 h; summary of the method: as §1
Candida albicans [7] = assay: Antifungal activity against Candida albicans ATCC24433 after 24 hrs by two fold serial dilution method; assay type: functional; settings: ATCC24433, 24 h; summary of the method: as §1
Candida albicans [8] = assay: Antifungal activity against Candida albicans ATCC11651 after 24 hrs by two fold serial dilution method; assay type: functional; settings: ATCC11651, 24 h; summary of the method: as §1
Fusarium solani [9] = assay: Antifungal activity against Fusarium solani 52628 after 48 hrs by two fold serial dilution method; assay type: functional; settings: Fusarium solani, 52628, 48 h
Summary of the method: (§3)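 Moulds grown on potato dextrose agar, 30 °C, 4 days; inoculum adjusted to about 5×10^3 CFU/mL. Two-fold serial dilutions in RPMI-1640 broth, 100 to 0.78 μg/mL final, mixed with equal volume of cell suspension; incubated 30 °C, 48 h. MIC = lowest concentration inhibiting growth, judged visually and by OD530.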

Fusarium solani [10] = assay: Antifungal activity against Fusarium solani 62877 after 48 hrs by two fold serial dilution method; assay type: functional; settings: Fusarium solani, 62877, 48 h; summary of the method: as §3
Fusarium solani [11] = assay: Antifungal activity against Fusarium solani MYA3636 after 48 hrs by two fold serial dilution method; assay type: functional; settings: MYA3636, 48 h; summary of the method: as §3
Fusarium solani [12] = assay: Antifungal activity against Fusarium solani 46492 after 48 hrs by two fold serial dilution method; assay type: functional; settings: Fusarium solani, 46492, 48 h; summary of the method: as §3
Aspergillus brasiliensis = assay: Antifungal activity against Aspergillus brasiliensis TCC16404 after 48 hrs by two fold serial dilution method; assay type: functional; settings: TCC16404, 48 h; summary of the method: as §3
Aspergillus flavus [13] = assay: Antifungal activity against Aspergillus flavus TCC 204304 after 48 hrs by two fold serial dilution method; assay type: functional; settings: TCC 204304, 48 h; summary of the method: as §3
Aspergillus flavus [14] = assay: Antifungal activity against Aspergillus flavus TCC MYA3631 after 48 hrs by two fold serial dilution method; assay type: functional; settings: TCC MYA3631, 48 h; summary of the method: as §3
Aspergillus fumigatus [15] = assay: Antifungal activity against Aspergillus fumigatus TCC MYA3626 after 48 hrs by two fold serial dilution method; assay type: functional; settings: TCC MYA3626, 48 h; summary of the method: as §3
Aspergillus fumigatus [16] = assay: Antifungal activity against Aspergillus fumigatus TCC 90906 after 48 hrs by two fold serial dilution method; assay type: functional; settings: TCC 90906, 48 h; summary of the method: as §3
Candida albicans [17] = assay: Synergistic antifungal activity against drug resistant Candida albicans DF2672R after 24 hrs in presence of itraconazole by checkerboard assay; assay type: functional
Summary of the method: (§4)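 Checkerboard combination of each compound with a second antifungal, following a previously reported procedure. FIC = MIC of A in combination/MIC of A alone + MIC of B in combination/MIC of B alone.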

Candida albicans [18] = assay: Synergistic antifungal activity against drug resistant Candida albicans DF2672R after 24 hrs in presence of miconazole by checkerboard assay; assay type: functional; summary of the method: as §4
Candida albicans [19] = assay: Synergistic antifungal activity against drug resistant Candida albicans DF2672R after 24 hrs in presence of terbinafine by checkerboard assay; assay type: functional; summary of the method: as §4
Candida albicans [20] = assay: Synergistic antifungal activity against drug resistant Candida albicans DF2672R after 24 hrs in presence of posaconazole by checkerboard assay; assay type: functional; summary of the method: as §4
Candida albicans [21] = assay: Synergistic antifungal activity against drug resistant Candida albicans DF2672R after 24 hrs in presence of natamycin by checkerboard assay; assay type: functional; summary of the method: as §4
Candida albicans [22] = assay: Synergistic antifungal activity against drug resistant Candida albicans DF2672R after 24 hrs in presence of amphotericin B by checkerboard assay; assay type: functional; summary of the method: as §4
Candida albicans [23] = assay: Fungicidal activity against drug resistant Candida albicans DF2672R after 0.5 to 24 hrs by time kill assay; assay type: functional
Summary of the method: (§5)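 Cells at 10^5–10^6 CFU/mL exposed to 1×, 2×, 4× or 8× MIC at 35 °C. Samples taken at 0.5, 1, 2, 4, 8 and 24 h, serially diluted in PBS and plated on SDA. CFU counted after 24 h at 35 °C; biological replicates.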

Candida albicans [24] = assay: Fungicidal activity against drug resistant Candida albicans DF2672R at 8 times MIC after 4 hrs by time kill assay relative to control; assay type: functional; summary of the method: as §5
Candida albicans [25] = assay: Ratio of MIC against drug resistant Candida albicans DF2672R measured after 30 passages to MIC against drug resistant Candida albicans DF2672R measured before 30 passages by two fold serial dilution method; assay type: functional
Summary of the method: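 Serial passage: cells from duplicate tubes at 0.5× MIC adjusted to ~5×10^3 CFU/mL and used as the inoculum for the next broth microdilution MIC, 24 h at 35 °C. Repeated for 27–30 passages, with biological replicates.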

Fusarium oxysporum [26] = assay: Antifungal activity against Fusarium oxysporum MYA3461 after 48 hrs by two fold serial dilution method; assay type: functional; settings: MYA3461, 48 h; summary of the method: as §3
Fusarium oxysporum [27] = assay: Antifungal activity against Fusarium oxysporum 64530 after 48 hrs by two fold serial dilution method; assay type: functional; settings: Fusarium oxysporum, 64530, 48 h; summary of the method: as §3
[28] = Cytotoxicity against human corneal fibroblasts assessed as cell viability up to 100 uM after 4 hrs by LDH assay relative to control; assay type: cell-based, Corneal fibroblast; settings: read-out: Activity
Summary of the method: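 LDH release assay on human corneal fibroblasts seeded at 10000 cells per well, exposed to a range of compound concentrations up to 100 μM. 1% Triton X-100 served as positive control and 0.5% DMSO as negative control; biological replicates.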

Candida albicans [29] = assay: Induction of membrane permiablization in drug resistant Candida albicans DF2672R at 4 times MIC after 1 to 2 hrs by SYTOX green dye based spectrofluorometric assay; assay type: functional
Summary of the method: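 Overnight cultures washed and resuspended in PBS at OD600 0.2, then loaded with 0.3 μM SYTOX Green in the dark. After the signal stabilised, compound in PBS/DMF was added (final DMF 0.5%; 0.5% DMF as control). Fluorescence (ex 504/em 523 nm) followed continuously for 1–2 h; biological replicates.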

Lipid bilayer [30] = assay: Induction of membrane permiablization in calcein loaded DOPC/DOPE/PI large unilamellar vesicles assessed as calcein leakage at 1:4 compound to lipid ratio after 1 to 2 hrs by fluorescence assay relative to control
Summary of the method: (§6)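 LUVs (DOPC/DOPE/PI 2:1:1 with 15 wt % ergosterol, about 100 nm) made by film hydration and extrusion, loaded with 80 mM calcein in HEPES buffer pH 7.4. Free dye removed by G-50 column. Compound added in 0.5% DMF at 50 μM final phospholipid. Emission read at 520 nm (excitation 490 nm); leakage normalized to 1% Triton X-100.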

Lipid bilayer [31] = assay: Induction of membrane permiablization in calcein loaded DOPC/DOPE/PI large unilamellar vesicles assessed as calcein leakage at 1:8 compound to lipid ratio after 1 to 2 hrs by […] fluorescence assay relative to control; summary of the method: as §6
Staphylococcus aureus [32] = assay: Antibacterial activity against methicillin resistant Staphylococcus aureus DM21455 by two fold serial dilution method; assay type: functional
Summary of the method: (§7)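 Broth microdilution per CLSI guidelines with minor modifications, run in Mueller−Hinton broth; MIC is the lowest concentration giving no visible growth.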

Staphylococcus aureus [33] = assay: Antibacterial activity against methicillin resistant Staphylococcus aureus DM9808R by two fold serial dilution method; assay type: functional; summary of the method: as §7

SMILES | MIC (Candida albicans [1]) [µg/mL] | MIC (Candida albicans [2]) [µg/mL] | MIC (Candida albicans [5]) [µg/mL] | MIC (Candida albicans [6]) [µg/mL] | MIC (Candida albicans [7]) [µg/mL] | MIC (Candida albicans [8]) [µg/mL] | MIC (Fusarium solani [9]) [µg/mL] | MIC (Fusarium solani [10]) [µg/mL] | MIC (Fusarium solani [11]) [µg/mL] | MIC (Fusarium solani [12]) [µg/mL] | MIC (Aspergillus brasiliensis) [µg/mL] | MIC (Aspergillus flavus [13]) [µg/mL] | MIC (Aspergillus flavus [14]) [µg/mL] | MIC (Aspergillus fumigatus [15]) [µg/mL] | MIC (Aspergillus fumigatus [16]) [µg/mL] | MIC (Fusarium oxysporum [26]) [µg/mL] | MIC (Fusarium oxysporum [27]) [µg/mL] | also measured
CCCCN(CCCC)CC(O)COc1cc2oc3cc(OCC(O)CN(CCCC)CCCC)c(OC)c(CC=C(C)C)c3c(=O)c2c(O)c1CC=C(C)C (centres undefined) | 3.13 (≈ 4.01 µM) | 3.13 (≈ 4.01 µM) | 3.13 (≈ 4.01 µM) | 3.13 (≈ 4.01 µM) | 3.13 (≈ 4.01 µM) | 3.13 (≈ 4.01 µM) | 6.25 (≈ 8 µM) | 6.25 (≈ 8 µM) | 3.13 (≈ 4.01 µM) | 6.25 (≈ 8 µM) | 3.13 (≈ 4.01 µM) | 12.5 (≈ 16 µM) | 12.5 (≈ 16 µM) | 6.25 (≈ 8 µM) | 12.5 (≈ 16 µM) | 3.13 (≈ 4.01 µM) | 6.25 (≈ 8 µM) | Selectivity Index [3]: > 128; MIC (Staphylococcus aureus [4]): > 50 µg/mL; MIC (Bacillus cereus): > 50 µg/mL; MIC (Klebsiella pneumoniae): > 50 µg/mL; MIC (Pseudomonas aeruginosa): > 50 µg/mL; fractional inhibitory concentration index (FICI) (Candida albicans [17]): 0.63; fractional inhibitory concentration index (FICI) (Candida albicans [18]): 0.81; fractional inhibitory concentration index (FICI) (Candida albicans [19]): 0.29; fractional inhibitory concentration index (FICI) (Candida albicans [20]): 0.91; fractional inhibitory concentration index (FICI) (Candida albicans [21]): 0.91; fractional inhibitory concentration index (FICI) (Candida albicans [22]): 0.64; Activity (Candida albicans [23]): Dose-dependent effect; Activity (Candida albicans [24]): 99.9%; Ratio (Candida albicans [25]): 2; viability at 4 h [28]: > 99%; Activity (Candida albicans [29]): Active; Activity (Lipid bilayer [30]): 55.4%; Activity (Lipid bilayer [31]): 25.8%; MIC (Staphylococcus aureus [32]): > 50 µg/mL; MIC (Staphylococcus aureus [33]): > 50 µg/mL
CC[C@H](C)C[C@H](C)CCCCCCCCC(=O)N[C@H]1C[C@@H](O)[C@@H](NCCN)NC(=O)[C@@H]2[C@@H](O)CCN2C(=O)[C@H]([C@H](O)CCN)NC(=O)[C@H]([C@H](O)[C@@H](O)c2ccc(O)cc2)NC(=O)[C@@H]2C[C@@H](O)CN2C(=O)[C@H]([C@@H](C)O)NC1=O [CASPOFUNGIN] | 0.1 (≈ 0.0915 µM) | 0.2 (≈ 0.183 µM) | 0.2 (≈ 0.183 µM) | 0.1 (≈ 0.0915 µM) | 0.2 (≈ 0.183 µM) | 0.2 (≈ 0.183 µM) | > 50 | > 50 | > 50 | > 50 | > 50 | > 50 | > 50 | > 50 | > 50 | > 50 | > 50 | 
